Data as given in ChEMBL document CHEMBL1949609, “Synthesis and biological evaluation of novel sinomenine derivatives as anti-inflammatory agents” (Eur J Med Chem, 2012).
Activity calls are given as the source filed them. The rule behind the calls is not given here.

Tests used:
Mus musculus [1] = assay: Antiinflammatory activity in BALB/c mouse assessed as increase in survival rate at 15 mg/kg, ip QD administered 3 days prior to LPS challenge measured after 19 hrs; assay type: functional; details: route intraperitoneal
In short: (§1)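 Balb/c mice (~20 g), 10 per group, given compound in olive oil at 15 mg/kg i.p. once daily for 3 days, then LPS 20 mg/kg i.p. Cumulative survival was followed after LPS and analysed by Kaplan–Meier against LPS-only mice.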

RAW264.7 [2] = assay: Antiinflammatory activity in mouse RAW264.7 cells assessed as inhibition of LPS-induced nitric oxide production after 24 hrs by Griess method; assay type: functional, cell-based; details: RAW264.7, 24 h
In short: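 Cells were treated with compound (0.5–100 µM; 0.1% DMSO final) and LPS 500 ng/mL together for 24 h. Nitrite in the medium was read with Griess reagent (10 min, room temperature, dark) at OD540. IC50 comes from three separate experiments, each in triplicate.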

RAW264.7 [3] = assay: Cytotoxicity against mouse RAW264.7 cells after 24 hrs by MTT assay; assay type: cell-based; details: RAW264.7, 24 h
In short: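 Growth of non-LPS RAW264.7 cells was measured by MTT after 24 h with compound: MTT for 4 h, formazan dissolved in DMSO, OD570. Untreated cells were set as 100% viability. IC50 is the concentration giving 50% growth inhibition.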

RAW264.7 [4] = assay: Antiinflammatory activity in mouse RAW264.7 cells assessed as inhibition of LPS-induced TNFalpha production at 10 uM after 6 hrs by ELISA (reference value: 2646.1 +/- 499.8 pg/ml); assay type: functional
In short: (§2)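 RAW264.7 cells (DMEM, 5% FBS, 37 °C, 5% CO2) were exposed to compound at 10 µM plus LPS 500 ng/mL at the same time, with 0.1% DMSO final. Supernatant TNF-α and IL-6 were measured by ELISA at 6, 12 and 24 h.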

RAW264.7 [5] = assay: Antiinflammatory activity in mouse RAW264.7 cells assessed as inhibition of LPS-induced TNFalpha production at 10 uM after 12 hrs by ELISA (reference value: 4126.8 +/- 282 pg/ml); assay type: functional; in short: as §2
RAW264.7 [6] = assay: Antiinflammatory activity in mouse RAW264.7 cells assessed as inhibition of LPS-induced TNFalpha production at 10 uM after 24 hrs by ELISA (reference value: 10124 +/- 1137.2 pg/ml); assay type: functional; in short: as §2
RAW264.7 [7] = assay: Antiinflammatory activity in mouse RAW264.7 cells assessed as inhibition of LPS-induced IL-6 production at 10 uM after 6 hrs by ELISA (reference value: 1046.1 +/- 111.2 pg/ml); assay type: functional; in short: as §2
RAW264.7 [8] = assay: Antiinflammatory activity in mouse RAW264.7 cells assessed as inhibition of LPS-induced IL-6 production at 10 uM after 12 hrs by ELISA (reference value: 2145.1 +/- 368.7 pg/ml); assay type: functional; in short: as §2
RAW264.7 [9] = assay: Antiinflammatory activity in mouse RAW264.7 cells assessed as inhibition of LPS-induced IL-6 production at 10 uM after 24 hrs by ELISA (reference value: 13412 +/- 1167.6 pg/ml); assay type: functional; in short: as §2
RAW264.7 [10] = assay: Inhibition of MAPK-mediated NFkappa B subunit p65 phosphorylation in LPS-stimulated mouse RAW264.7 cells at 10 uM after 4 to 6 hrs by Western blot analysis; assay type: cell-based
In short: (§3)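 Cells were given compound at 10 µM with LPS 500 ng/mL and lysed (Triton X-100 buffer) at 2, 4 and 6 h. Protein was quantified by BCA, run on 10% SDS-PAGE and transferred to PVDF. Blots were probed for total and phosphorylated JNK, ERK1/2, p38, NF-κB p65 and IκBα.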

[11] = biological target: T1, NF-kappa-B inhibitor alpha (Mus musculus) (UniProt Q9Z1E3); assay: Inhibition of LPS-induced IkappaBalpha phosphorylation in mouse RAW264.7 cells at 10 uM after 4 to 6 hrs by Western blot analysis; assay type: cell-based; in short: as §3
T1 sequence (whole entry): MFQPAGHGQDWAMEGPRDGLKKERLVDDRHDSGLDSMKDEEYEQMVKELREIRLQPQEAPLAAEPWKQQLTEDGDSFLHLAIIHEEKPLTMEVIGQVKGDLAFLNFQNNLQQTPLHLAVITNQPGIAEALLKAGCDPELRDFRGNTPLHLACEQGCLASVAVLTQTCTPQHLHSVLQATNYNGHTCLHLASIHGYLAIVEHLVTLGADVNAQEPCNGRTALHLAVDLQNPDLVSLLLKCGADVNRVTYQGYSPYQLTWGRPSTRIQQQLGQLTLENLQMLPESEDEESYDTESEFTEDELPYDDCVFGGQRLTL

RAW264.7 [12] = assay: Inhibition of LPS-induced JNK phosphorylation in mouse RAW264.7 cells at 10 uM after 4 to 6 hrs by Western blot analysis; assay type: cell-based; in short: as §3
[13] = biological target: T2, Mitogen-activated protein kinase 1 and 3 (ERK2 and ERK1) (Mus musculus) (UniProt P63085+Q63844); assay: Inhibition of LPS-induced Erk1/2 phosphorylation in mouse RAW264.7 cells at 10 uM after 4 to 6 hrs by Western blot analysis; assay type: cell-based; in short: as §3
T2 sequence (P63085 whole entry, looked up): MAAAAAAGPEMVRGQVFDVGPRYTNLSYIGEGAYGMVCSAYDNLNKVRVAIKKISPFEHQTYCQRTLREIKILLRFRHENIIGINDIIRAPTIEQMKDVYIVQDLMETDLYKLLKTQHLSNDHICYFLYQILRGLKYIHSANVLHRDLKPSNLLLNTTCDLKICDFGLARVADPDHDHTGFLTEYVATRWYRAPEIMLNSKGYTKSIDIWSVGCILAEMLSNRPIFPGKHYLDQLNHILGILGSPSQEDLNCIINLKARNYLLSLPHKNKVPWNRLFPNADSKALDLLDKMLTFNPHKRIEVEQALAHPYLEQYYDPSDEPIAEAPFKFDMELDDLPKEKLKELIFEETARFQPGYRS
T2 sequence (Q63844 whole entry, looked up): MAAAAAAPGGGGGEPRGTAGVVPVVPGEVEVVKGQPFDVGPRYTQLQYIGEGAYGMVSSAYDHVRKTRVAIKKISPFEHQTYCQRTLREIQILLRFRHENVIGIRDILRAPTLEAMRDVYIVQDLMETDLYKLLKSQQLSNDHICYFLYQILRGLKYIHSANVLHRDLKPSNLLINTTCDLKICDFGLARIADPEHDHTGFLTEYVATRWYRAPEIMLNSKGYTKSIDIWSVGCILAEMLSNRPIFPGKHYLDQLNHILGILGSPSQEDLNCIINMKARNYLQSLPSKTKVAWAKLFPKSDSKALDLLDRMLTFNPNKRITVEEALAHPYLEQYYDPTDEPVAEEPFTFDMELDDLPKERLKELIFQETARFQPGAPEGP

[14] = biological target: MAP kinase p38 (Mus musculus) (UniProt P47811+O08911+Q9WUI1+Q9Z1B7); assay: Inhibition of LPS-induced MAPK p38 phosphorylation in mouse RAW264.7 cells at 10 uM after 4 to 6 hrs by Western blot analysis; assay type: cell-based; in short: as §3
[15] = biological target: T1, NF-kappa-B inhibitor alpha (Mus musculus); assay: Inhibition of LPS-induced IkappaBalpha phosphorylation in mouse RAW264.7 cells at 10 uM at 4 hrs by Western blot analysis; assay type: cell-based; in short: as §3
[16] = biological target: T1, NF-kappa-B inhibitor alpha (Mus musculus); assay: Inhibition of IKappaBalpha degradation in LPS-stimulated mouse RAW264.7 cells at 10 uM by Western blot analysis; assay type: cell-based; in short: as §3
[17] = biological target: Transcription factor p65 (Mus musculus) (UniProt Q04207); assay: Inhibition of NF-kappaB subunit p65 DNA binding activity in LPS-stimulated mouse RAW264.7 cells at 5 to 20 uM by luciferase reporter gene assay; assay type: cell-based
Sequence of Transcription factor p65 (Mus musculus) (Q04207 whole entry): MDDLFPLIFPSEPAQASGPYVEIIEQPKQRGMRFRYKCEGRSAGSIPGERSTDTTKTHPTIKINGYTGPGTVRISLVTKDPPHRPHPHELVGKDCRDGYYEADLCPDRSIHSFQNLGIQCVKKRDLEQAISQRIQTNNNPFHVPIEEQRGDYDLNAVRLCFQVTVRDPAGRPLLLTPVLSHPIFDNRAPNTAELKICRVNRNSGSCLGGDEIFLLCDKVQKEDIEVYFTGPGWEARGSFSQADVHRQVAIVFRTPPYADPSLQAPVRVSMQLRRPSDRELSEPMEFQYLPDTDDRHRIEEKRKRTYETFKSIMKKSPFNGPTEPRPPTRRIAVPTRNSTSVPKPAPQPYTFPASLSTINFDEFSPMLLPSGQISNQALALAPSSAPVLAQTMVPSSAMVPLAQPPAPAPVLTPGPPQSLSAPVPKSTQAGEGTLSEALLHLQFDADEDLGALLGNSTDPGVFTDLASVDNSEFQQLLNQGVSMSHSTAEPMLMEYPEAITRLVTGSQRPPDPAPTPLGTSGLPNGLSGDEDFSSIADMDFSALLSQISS

[18] = biological target: Transcription factor p65 (Mus musculus) (UniProt Q04207); assay: Inhibition of NF-kappaB subunit p65 DNA binding activity in LPS-stimulated mouse RAW264.7 cells at 5 to 20 uM by electrophoretic mobility shift assay; assay type: cell-based
Mus musculus [19] = assay: Antiinflammatory activity in BALB/c mouse assessed as increase in survival rate at 15 mg/kg, ip QD administered 3 days prior to LPS challenge measured after 3 hrs (reference value: 10%); assay type: functional; details: route intraperitoneal
Mus musculus [20] = assay: Antiinflammatory activity in BALB/c mouse assessed as decrease in LPS-induced serum TNFalpha level at 15 mg/kg, ip QD administered 3 days prior to LPS challenge measured after 3 hrs by ELISA; assay type: functional, organism-based; design: dose 15 mg/kg
In short: (§4)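 Balb/c mice were dosed i.p. at 15 mg/kg daily for 3 days (olive oil vehicle) before LPS 20 mg/kg i.p. Blood was drawn 3 h after LPS, and serum TNF-α and IL-6 were measured by ELISA. n = 6.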

Mus musculus [21] = assay: Antiinflammatory activity in BALB/c mouse assessed as decrease in LPS-induced serum IL-6 level at 15 mg/kg, ip QD administered 3 days prior to LPS challenge measured after 3 hrs by ELISA; assay type: functional, organism-based; design: dose 15 mg/kg; in short: as §4
RAW264.7 [22] = assay: Antiinflammatory activity in mouse RAW264.7 cells assessed as inhibition of LPS-induced TNFalpha production at 10 uM after 6 to 24 hrs by ELISA; assay type: functional, cell-based; in short: as §2
RAW264.7 [23] = assay: Antiinflammatory activity in mouse RAW264.7 cells assessed as inhibition of LPS-induced IL-6 production at 10 uM after 6 to 24 hrs by ELISA; assay type: functional, cell-based; in short: as §2
[24] = biological target: T2, Mitogen-activated protein kinase 1 and 3 (ERK2 and ERK1) (Mus musculus); assay: […] of LPS-induced Erk1/2 phosphorylation in mouse RAW264.7 cells at 10 uM after 4 to 6 hrs by Western blot analysis; assay type: cell-based; in short: as §3
RAW264.7 [25] = assay: Inhibition of MAPK-mediated NFkappa B subunit p65 phosphorylation in LPS-stimulated mouse RAW264.7 cells at 10 uM at 6 hrs by Western blot analysis; assay type: cell-based; in short: as §3
[26] = biological target: T1, NF-kappa-B inhibitor alpha (Mus musculus); assay: Inhibition of LPS-induced IkappaBalpha phosphorylation in mouse RAW264.7 cells at 10 uM at 6 hrs by Western blot analysis; assay type: cell-based; in short: as §3
[27] = biological target: T1, NF-kappa-B inhibitor alpha (Mus musculus); assay: Inhibition of IKappaBalpha degradation in LPS-stimulated mouse RAW264.7 cells at 10 uM at 4 to 6 hrs by Western blot analysis; assay type: cell-based; in short: as §3
[28] = biological target: Transcription factor p65 (Mus musculus) (UniProt Q04207); assay: Inhibition of NF-kappaB subunit p65 DNA binding activity in LPS-stimulated mouse RAW264.7 cells at 10 uM after 24 hrs by luciferase reporter gene assay; assay type: cell-based
[29] = biological target: Transcription factor p65 (Mus musculus) (UniProt Q04207); assay: Inhibition of NF-kappaB subunit p65 DNA binding activity in LPS-stimulated mouse RAW264.7 cells at 10 uM after 20 mins by electrophoretic mobility shift assay; assay type: cell-based
In short: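 Nuclear extract (5 µg) was incubated with a biotin-labelled NF-κB consensus probe for 20 min at room temperature. Complexes were resolved on a 6% native gel in 0.5× TBE at 4 °C, then transferred to nylon and detected by chemiluminescence. Specificity was checked by 100-fold unlabelled competitor and p65 antibody supershift.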

[30] = biological target: Transcription factor p65 (Mus musculus) (UniProt Q04207); assay: Inhibition of NF-kappaB subunit p65 DNA binding activity in LPS-stimulated mouse RAW264.7 cells at 20 uM after 24 hrs by luciferase reporter gene assay; assay type: cell-based
Mus musculus [31] = assay: Antiinflammatory activity in BALB/c mouse assessed as decrease in LPS-induced mortality at 15 mg/kg, ip QD administered 3 days prior to LPS challenge; assay type: functional, organism-based; design: dose 15 mg/kg; in short: as §1

Row | Structure (SMILES) | IC50 (RAW264.7 [2]) | IC50 (RAW264.7 [3]) | Activity (RAW264.7 [4]) | Activity (RAW264.7 [5]) | Activity (RAW264.7 [6]) | Activity (RAW264.7 [7]) | Activity (RAW264.7 [8]) | Activity (RAW264.7 [9]) | inhibition (RAW264.7 [12]) | inhibition [14] | survival at 15 mg/kg (Mus musculus [19]) | Activity (Mus musculus [20]) | Activity (Mus musculus [21]) | further results
1 | CCCCCCCCC(=O)Oc1c(OC)ccc2c1[C@@]13CCN(C)[C@@H](C2)[C@H]1C=C(OC)C(=O)C3 | 24.1 µM | 58.2 µM | 2338.5 pg/mL | 4503.8 pg/mL | 9728.9 pg/mL | 148.5 pg/mL | 223.7 pg/mL | 486.3 pg/mL | Active | Active | 30% | Active | Active | survival at 15 mg/kg (Mus musculus [1]): 30%; inhibition (RAW264.7 [10]): Active; inhibition [11]: Active; inhibition [13]: Active; inhibition [15]: inactive; inhibition [16]: Active; inhibition [17]: Active; inhibition [18]: Active
2 | COC1=C[C@@H]2[C@@H]3Cc4ccc(OC)c(O)c4[C@]2(CCN3C)CC1=O [SINOMENINE] | > 200 µM | > 200 µM | – | – | – | – | – | – | – | – | – | – | – | inhibition (RAW264.7 [22]): inactive; inhibition (RAW264.7 [23]): inactive
3 | COC1=C[C@@H]2[C@@H]3Cc4ccc(OC)c(OCCCOc5c(OC)ccc6c5[C@@]57CCN(C)[C@@H](C6)[C@H]5C=C(OC)C(=O)C7)c4[C@]2(CCN3C)CC1=O | 15.2 µM | 41.1 µM | 1817.6 pg/mL | 3501.9 pg/mL | 8303.2 pg/mL | 949.7 pg/mL | 1667.8 pg/mL | 13096.9 pg/mL | inactive | inactive | 70% | Active | Active | Activity [24]: Active; inhibition (RAW264.7 [25]): Active; inhibition [26]: Active; inhibition [27]: Active; inhibition [28]: inactive; inhibition [29]: inactive; inhibition [30]: Active; Activity (Mus musculus [31]): Active
